From ChEMBL document CHEMBL1687720 (Antimicrob Agents Chemother, 2009) come the findings set out here.

Assay [1] addresses T1, Thioredoxin reductase (Homo sapiens, UniProt Q16881+Q9NNW7+Q86VQ6). In words: Inhibition of thioredoxin reductase in human A549 cells assessed as enzyme activity at 5 µM after 24 hrs by DTNB assay relative to untreated control. Further details: scale not given: the % may be the effect or the level left.
In assay [2] the test system is Plasmodium falciparum. Briefly: Downregulation of DNA-directed RNA polymerase 2 mRNA level in Plasmodium falciparum 3D7 trophozoites at 126 nM by RT-qPCR analysis relative to untreated control. It is filed as functional. In a few lines: (§1)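 P. falciparum 3D7 trophozoites are exposed to 126 nM compound for 12, 15 or 18 h, then harvested by saponin lysis at 37°C. RNA is extracted and reverse-transcribed, and transcripts are quantified by real-time PCR in quadruplicate. Analysis uses ΔΔCT with 18S rRNA as reference (LDH also checked), expressed as % of untreated control.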

Assay [3] has as its system Plasmodium falciparum. Briefly: Antiplasmodial activity against chloroquine-sensitive Plasmodium falciparum 3D7 assessed as inhibition of ring stage parasite growth at 526 nM after 24 hrs by [3H]hypoxanthine incorporation assay. It is filed as functional. The conditions noted are these: read-out: GI. In outline: (§2)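 P. falciparum 3D7 is synchronized with sorbitol. […] Cells are washed four times, then labelled with [3H]hypoxanthine for 24 h. Growth is given as % of untreated control for each stage, in triplicate.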

Assay [4] has as its system A549. Briefly: Effect on glutathione S-transferase expression in human A549 cells assessed as transcript level at 5 nM after 24 hrs by RT-qPCR analysis relative to untreated control. It is filed as functional. Particulars: in the assay text read “5 µM” for “5 nM”. In a few lines: (§3)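 A549 cells are seeded at 2.5 × 10^5 per 25-cm2 well. At 40–45% confluence they are treated for 24 h with 166 or 662 μM, 158 or 315 μM, or 5 or 24 μM compound; controls receive <5% DMSO. Total RNA is DNase-treated and qRT-PCR is run in quadruplicate. Values are normalized to GAPDH and given as % of untreated control.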
Background: Quantitative PCR measures a nucleic acid by following its amplification.

For another assay, the system named is Plasmodium berghei. In words: Antimalarial activity against Plasmodium berghei infected in mouse assessed as reduction in parasite load at 10 mg/kg for 4 days treated postinfection measured on day 7. The format is functional. Further details: scale not given: the % may be the effect or the level left. In a few lines:
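Murine Plasmodium berghei infection model. Compound given subcutaneously at 10 mg/kg for 4 days after infection, 13 treated mice and 13 controls. Parasitemia is compared with untreated controls, with significance by Fisher's exact test.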

Assay [5] concerns Plasmodium falciparum. Briefly: Upregulation of selenoprotein-1 mRNA level in Plasmodium falciparum 3D7 trophozoites at 126 nM after 12 hrs by RT-qPCR analysis relative to untreated control. It is filed as functional. In a few lines:
(§4)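 Synchronized 3D7 trophozoites in RPMI/Albumax culture at 37°C under 3% O2, 3% CO2 were exposed 12, 15 or 18 h, then harvested by 0.02% saponin lysis. RNA was reverse-transcribed and analyzed by real-time PCR in quadruplicate. Quantification used ΔΔCT with 18S rRNA reference (LDH also checked), expressed as % of untreated control.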

Assay [6] relates to Plasmodium falciparum. Briefly: Upregulation of glutathione S-transferase mRNA level in Plasmodium falciparum 3D7 trophozoites at 126 nM after 12 hrs by RT-qPCR analysis relative to untreated control. The format is functional, organism-based. In outline:
as §4

Assay [7] concerns Plasmodium falciparum. In words: Upregulation of glutathione synthetase mRNA level in Plasmodium falciparum 3D7 trophozoites at 126 nM after 12 hrs by RT-qPCR analysis relative to untreated control. It is filed as functional. In outline:
as §4

The test system of assay [8] is Plasmodium falciparum. In words: Upregulation of glutathione synthetase mRNA level in Plasmodium falciparum 3D7 trophozoites at 126 nM after 18 hrs by RT-qPCR analysis relative to untreated control. The format is functional. In a few lines: as §4
The test system of assay [9] is Plasmodium falciparum. Briefly: Downregulation of glutathione reductase mRNA level in Plasmodium falciparum 3D7 trophozoites at 126 nM after 18 hrs by RT-qPCR analysis relative to untreated control. The format is functional. In outline: as §1
Assay [10] has as its system A549. In words: Effect on thioredoxin reductase expression in human A549 cells assessed as transcript level at 24 nM after 24 hrs by RT-qPCR analysis relative to untreated control. The format is functional. The conditions noted are these: in the assay text read “24 µM” for “24 nM”. In a few lines:
as §3

In assay [11] the test system is Plasmodium falciparum. In words: Downregulation of gamma-glutamylcysteine synthetase mRNA level in Plasmodium falciparum 3D7 trophozoites at 126 nM after 15 hrs by RT-qPCR analysis relative to untreated control. It is filed as functional. In a few lines:
as §1

In assay [12] the test system is Plasmodium falciparum. Briefly: Antiplasmodial activity against chloroquine-sensitive Plasmodium falciparum 3D7 assessed as inhibition of schizont stage parasite growth at 526 nM after 24 hrs by [3H]hypoxanthine incorporation assay. The conditions noted are these: read-out: GI. The format is functional. In outline: as §2
In assay [13] the target is T1, Thioredoxin reductase. Briefly: Inhibition of thioredoxin reductase in human A549 cells assessed as enzyme activity at 24 µM after 24 hrs by DTNB assay relative to untreated control. Further details: scale not given: the % may be the effect or the level left.
The test system of assay [14] is Plasmodium falciparum. Briefly: Downregulation of gamma-glutamylcysteine synthetase mRNA level in Plasmodium falciparum 3D7 trophozoites at 126 nM after 18 hrs by RT-qPCR analysis relative to untreated control. The format is functional. In a few lines:
as §1

Assay [15] relates to Plasmodium falciparum. Briefly: Antiplasmodial activity against chloroquine-resistant Plasmodium falciparum K1 in presence of artemisinin. The format is functional.
Assay [16] deals with T1, Thioredoxin reductase. Briefly: Inhibition of thioredoxin reductase in human A549 cells assessed as enzyme activity at 662 µM after 24 hrs by DTNB assay relative to untreated control. Further details: scale not given: the % may be the effect or the level left.
Assay [17] concerns Plasmodium falciparum. Briefly: Antiplasmodial activity against chloroquine-resistant Plasmodium falciparum K1 in presence of chloroquine. The format is functional.
Assay [18] has as its system A549. Briefly: Effect on thioredoxin reductase expression in human A549 cells assessed as transcript level at 662 nM after 24 hrs by RT-qPCR analysis relative to untreated control. The format is functional. Particulars: in the assay text read “662 uM” for “662 nM”. In a few lines: as §3
The target of assay [19] is T1, Thioredoxin reductase. Briefly: Inhibition of thioredoxin reductase in human A549 cells assessed as enzyme activity at 166 µM after 24 hrs by DTNB assay relative to untreated control. Further details: scale not given: the % may be the effect or the level left.
In assay [20] the test system is A549. In words: Effect on glutathione S-transferase expression in human A549 cells assessed as transcript level at 166 nM after 24 hrs by RT-qPCR analysis relative to untreated control. The format is functional. Particulars: in the assay text read “166 µM” for “166 nM”. In a few lines:
as §3

The test system of assay [21] is A549. In words: Inhibition of glutathione S-transferase in human A549 cells assessed as enzyme activity at 166 µM after 24 hrs relative to untreated control. Further details: scale not given: the % may be the effect or the level left.
Assay [22] addresses T1, Thioredoxin reductase. Briefly: Inhibition of thioredoxin reductase in human A549 cells assessed as enzyme activity at 315 µM after 24 hrs by DTNB assay relative to untreated control. Also noted: scale not given: the % may be the effect or the level left.
In assay [23] the test system is A549. Briefly: Effect on glutathione S-transferase expression in human A549 cells assessed as transcript level at 158 nM after 24 hrs by RT-qPCR analysis relative to untreated control. It is filed as functional. The conditions noted are these: in the assay text read “158 µM” for “158 nM”. In outline: as §3

The source made the active and inactive calls. The calls are words filed in the database; no cut-off is given here.

For the compound `O=c1oc2c(O)c(O)c(O)c3c(=O)oc4c(O)c(O)c(O)c1c4c23` [CORULEOELLAGIC ACID], the Activity on Thioredoxin reductase [1] is 42%; in the assay with Plasmodium falciparum [2], 42%; in the assay with A549 [4], 68%; with Plasmodium berghei, 30%; in the assay on Plasmodium falciparum [5], 160%; with Plasmodium falciparum [7], 128%. The Activity in the assay with Plasmodium falciparum [8] is 128%; in the assay on Plasmodium falciparum [9], 62%; in the assay on A549 [10], 73%; in the assay with Plasmodium falciparum [11], 25%; at Thioredoxin reductase [13] it was 45%; in the assay with Plasmodium falciparum [14], 25%. The inhibition of growth at 0.526 µM stood at 38% in the assay with Plasmodium falciparum [3] and 39% with Plasmodium falciparum [12]. Also, the result with Plasmodium falciparum [6] was inactive.
As to `O=c1oc2c(O)c(O)cc3c(=O)oc4c(O)c(O)cc1c4c23` [ELLAGIC ACID], the FIC50 in the assay with Plasmodium falciparum [15] and with Plasmodium falciparum [17] was 1 throughout. Besides, the Activity at Thioredoxin reductase [16] turned out to be 77%; in the assay on A549 [18], 131%; on Thioredoxin reductase [19] it was 82%; in the assay with A549 [20], 122%; with A549 [21], 109%.
On to `O=c1oc2c(O)c(O)c(O)c3c(=O)oc4c(O)c(O)cc1c4c23` [FLAVELLAGIC ACID], for which the Activity on Thioredoxin reductase [22] and in the assay with A549 [23] was 115% in each case.
